Measured values published in ChEMBL document CHEMBL5346918, “Design, synthesis and biological evaluation of Nucleosidic CD99 inhibitors that selectively reduce Ewing sarcoma viability” (Eur J Med Chem, 2023).
Active and inactive are the calls of the source. The rule behind the calls is not given here.

What was measured:
TC-32 [1] = experiment: Cytotoxicity against human TC-32 cells assessed as reduction in cell viability incubated for 48 hrs by CellTiter-Blue reagent based […] assay; format: functional; conditions: TC-32, 48 h
Outline: (§1)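 Cells seeded and grown to 60–80% confluency (usually 18–24 h), then treated 48 h with a range of concentrations prepared in each line's medium. CellTiter-Blue reagent added at the end of treatment and incubated 3–5 h at 37 °C, 5% CO₂. Fluorescence read at 560 nm excitation and 590 nm emission. IC50 from nonlinear regression, log(inhibitor) vs. normalized response.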

[2] = Cytotoxicity against human HEK293 cells assessed as reduction in cell viability incubated for 48 hrs by CellTiter-Blue reagent based […] assay; format: toxicity
Outline: (§2)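 Cells grown in their own media at 37 °C, 5% CO2, mycoplasma-tested. At 60–80% confluency, treated 48 h with a range of concentrations made in medium. CellTiter-Blue added for 3–5 h at 37 °C, fluorescence read at ex 560/em 590 nm. IC50 from nonlinear regression (log(inhibitor) vs normalized response); mean ± SD of duplicate or triplicate determinations.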

[3] = Cytotoxicity against human STA-ET-7.2 cells assessed as reduction in cell viability incubated for 48 hrs by CellTiter-Blue reagent based […] assay; format: functional; conditions: STA-ET-7.2, 48 h
U2OS [4] = experiment: Induction of apoptosis in human U2OS cells assessed as increase in hypodiploid subG1 population at 10 to 40 uM incubated for 48 hrs by propidium iodide staining based flow cytometry; format: functional, cell-based; conditions: dose 10-40 µM
Outline: (§3)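 Treatment same as the apoptosis blots (48 h; 0.1–0.4 μM or 10–40 μM). Adherent cells trypsinized and pooled with floating cells, then washed in PBS. Fixed in ice-cold 70% ethanol 1 h on ice, rehydrated, RNase A 100 μg/mL. Stained with propidium iodide at 50 μg/mL final for 1 h on ice. Sub-G1 fraction read by flow cytometry.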

[5] = Cytotoxicity against human MHH-ES cells assessed as reduction in cell viability incubated for 48 hrs by CellTiter-Blue reagent based […] assay; format: functional
TC-32 [6] = experiment: Induction of apoptosis in human TC-32 cells assessed as PARP cleavage at 10 to 40 uM incubated for 48 hrs by western blot analysis; format: functional, cell-based; conditions: dose 10-40 µM
Outline: (§4)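 Cells treated 48 h with three concentrations per agent (0.1, 0.2 or 0.4 μM for one; 10, 20 or 40 μM for another). Total cell lysates immunoblotted for PARP and caspase 3 and their cleaved products. Actin used as loading control and for normalization. ECL signal imaged on PVDF, bands quantified by densitometry.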

[7] = Cytotoxicity against human COG-E-352 cells assessed as reduction in cell viability incubated for 48 hrs by CellTiter-Blue reagent based […] assay; format: functional; conditions: COG-E-352, 48 h; outline: as §2
[8] = Cytotoxicity against human TC71 cells assessed as reduction in cell viability incubated for 48 hrs by CellTiter-Blue reagent based […] assay; format: functional; conditions: TC-71, 48 h; outline: as §1
[9] = Cytotoxicity against human SK-ES cells assessed as reduction in cell viability incubated for 48 hrs by CellTiter-Blue reagent based […] assay; format: functional; outline: as §2
A549 = experiment: Cytotoxicity against human A549 cells assessed as reduction in cell viability incubated for 48 hrs by CellTiter-Blue reagent based […] assay; format: functional; conditions: A549, 48 h
U2OS [10] = experiment: Induction of apoptosis in human U2OS cells assessed as PARP cleavage at 10 to 40 uM incubated for 48 hrs by western blot analysis; format: functional, cell-based; conditions: dose 10-40 µM; outline: as §4
TC-32 [11] = experiment: Induction of apoptosis in human TC-32 cells assessed as caspase-3 cleavage at 10 to 40 uM incubated for 48 hrs by western blot analysis; format: functional, cell-based; conditions: dose 10-40 µM; outline: as §4
A 172 = experiment: Cytotoxicity against human A-172 cells assessed as reduction in cell viability incubated for 48 hrs by CellTiter-Blue reagent based […] assay; format: functional; conditions: A 172, 48 h; outline: as §2
U2OS [12] = experiment: Induction of apoptosis in human U2OS cells assessed as caspase-3 cleavage at 10 to 40 uM incubated for 48 hrs by western blot analysis; format: functional, cell-based; conditions: dose 10-40 µM; outline: as §4
143B = experiment: Cytotoxicity against human 143B cells assessed as reduction in cell viability incubated for 48 hrs by CellTiter-Blue reagent based […] assay; format: functional; outline: as §2
SAOS-2 = experiment: Cytotoxicity against human SAOS-2 cells assessed as reduction in cell viability incubated for 48 hrs by CellTiter-Blue reagent based […] assay; format: functional; conditions: SAOS-2, 48 h; outline: as §1
[13] = target: T1, CD99 antigen (Homo sapiens) (UniProt P14209); experiment: Binding affinity to N-terminal biotin-tagged recombinant human CD99 extracellular domain (23 to 122 residues) expressed in Escherichia coli BL21(DE3) assessed as association rate constant by surface plasmon resonance analysis
T1 sequence (whole entry): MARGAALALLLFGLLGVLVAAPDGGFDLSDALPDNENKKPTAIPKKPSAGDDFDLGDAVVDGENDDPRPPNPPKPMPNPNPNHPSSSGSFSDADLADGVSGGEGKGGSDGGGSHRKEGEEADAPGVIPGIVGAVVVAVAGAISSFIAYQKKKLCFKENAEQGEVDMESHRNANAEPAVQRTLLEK
Outline: (§5)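 Bacterially expressed recombinant CD99 extracellular domain amine-coupled to CM5 chip (10 mM sodium acetate pH 4.0, ~3500 RU). Analytes injected at various concentrations in PBS-P pH 7.4 + 1% DMSO at 50 μL/min. Contact time 60 s, dissociation 300 s, regeneration with 15 s H3PO4 pulse. Duplicate injections; sensorgrams fitted to 1:1 kinetic model.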

SJRH30 = experiment: Cytotoxicity against human Rh30 cells assessed as reduction in cell viability incubated for 48 hrs by CellTiter-Blue reagent based […] assay; format: functional; conditions: SJRH30, 48 h
U2OS [14] = experiment: Cytotoxicity against human U2OS cells assessed as reduction in cell viability incubated for 48 hrs by CellTiter-Blue reagent based […] assay; format: functional; outline: as §1
TC-32 [15] = experiment: Inhibition of DNA synthesis in human TC-32 cells assessed as induction of DNA damage by measuring gammaH2AX phosphorylation at 20 to 80 uM incubated for 6 hrs by western blot analysis; format: toxicity, cell-based; conditions: tc-32, 6 h, dose 20-80 µM
Outline: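 TC-32 cells treated 6 h at 20, 40 or 80 μM. Total lysates immunoblotted for H2A.X and Ser139-phosphorylated γH2A.X. Actin used as loading control and for normalization. Bands quantified by densitometry.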

HOS = experiment: Cytotoxicity against human HOS cells assessed as reduction in cell viability incubated for 48 hrs by CellTiter-Blue reagent based […]; format: functional; outline: as §2
TC-32 [16] = experiment: Induction of apoptosis in human TC-32 cells assessed as increase in hypodiploid subG1 population at 10 to 40 uM incubated for 48 hrs by propidium iodide staining based flow cytometry; format: functional, cell-based; conditions: dose 10-40 µM; outline: as §3
[17] = Cytotoxicity against human MG-63.3 cells assessed as reduction in cell viability incubated for 48 hrs by CellTiter-Blue reagent based […] assay; format: functional; conditions: MG-63.3, 48 h; outline: as §2
CD99 antigen [18] = target: T2, CD99 antigen (Homo sapiens, UniProt P14209); experiment: Binding affinity to N-terminal biotin-tagged recombinant human CD99 extracellular domain (23 to 122 residues) expressed in Escherichia coli BL21(DE3) assessed as dissociation rate constant by surface plasmon resonance analysis; outline: as §5
T2 sequence (P14209 whole entry): T1 sequence (whole entry)

HeLa = experiment: Cytotoxicity against human HeLa cells assessed as reduction in cell viability incubated for 48 hrs by CellTiter-Blue reagent based […] assay; format: functional; outline: as §2
CD99 antigen [19] = target: T2, CD99 antigen; experiment: Binding affinity to N-terminal biotin-tagged recombinant human CD99 extracellular domain (23 to 122 residues) expressed in Escherichia coli BL21(DE3) by surface plasmon resonance analysis; outline: as §5
RD = experiment: Cytotoxicity against human RD cells assessed as reduction in cell viability incubated for 48 hrs by CellTiter-Blue reagent based […] assay; format: functional; outline: as §2
[20] = Cytotoxicity against human A4573 cells assessed as reduction in cell viability incubated for 48 hrs by CellTiter-Blue reagent based […] assay; format: functional; conditions: A4573, 48 h; outline: as §1
PC-3 = experiment: Cytotoxicity against human PC-3 cells assessed as reduction in cell viability incubated for 48 hrs by CellTiter-Blue reagent based […] assay; format: functional; conditions: PC-3, 48 h; outline: as §2
U-87 MG = experiment: Cytotoxicity against human U-87 MG cells assessed as reduction in cell viability incubated for 48 hrs by CellTiter-Blue reagent based […] assay; format: functional, U-87MG ATCC; outline: as §2
U2OS [21] = experiment: Induction of apoptosis in human U2OS cells assessed as increase in hypodiploid subG1 population at 4 to 16 uM incubated for 48 hrs by propidium iodide staining based flow cytometry; format: functional, cell-based; conditions: dose 4-16 µM
Outline: (§6)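 Cells treated 48 h at 4, 8 or 16 μM, then adherent and floating cells pooled, fixed in ice-cold 70% ethanol 1 h, treated with RNase A 100 μg/mL, stained with propidium iodide 50 μg/mL for 1 h on ice. Sub-G1 fraction measured by flow cytometry.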

[22] = target: T1, CD99 antigen (Homo sapiens); experiment: Binding affinity to CD99 in human TC71 cells assessed as protein stabilization at 80 uM incubated for 30 mins and measured at 51 to 99 degC by CETSA analysis; format: cell-based
Outline: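 TC-71 cell lysate mixed with compound at 80 μM final, aliquots heated at various temperatures; thermally stable CD99 remaining in solution detected by western blot with anti-CD99 antibody and quantified by densitometry relative to untreated lysate.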

U2OS [23] = experiment: Induction of apoptosis in human U2OS cells assessed as caspase-3 cleavage at 4 to 16 uM incubated for 48 hrs by western blot analysis; format: functional, cell-based; conditions: dose 4-16 µM
Outline: (§7)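 U-2 OS cells treated 48 h at 4, 8 or 16 μM; total lysates immunoblotted for cleaved PARP and cleaved caspase 3, actin as loading and normalization control.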

TC-32 [24] = experiment: Induction of apoptosis in human TC-32 cells assessed as increase in hypodiploid subG1 population at 4 to 16 uM incubated for 48 hrs by propidium iodide staining based flow cytometry; format: functional, cell-based; conditions: dose 4-16 µM; outline: as §6
TC-32 [25] = experiment: Induction of apoptosis in human TC-32 cells assessed as PARP cleavage at 4 to 16 uM incubated for 48 hrs by western blot analysis; format: functional, cell-based; conditions: dose 4-16 µM
Outline: (§8)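 TC-32 cells treated 48 h at 4, 8 or 16 μM; total lysates immunoblotted for cleaved PARP and cleaved caspase 3, actin as loading and normalization control; ECL imaging with densitometry.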

U2OS [26] = experiment: Induction of apoptosis in human U2OS cells assessed as PARP cleavage at 4 to 16 uM incubated for 48 hrs by western blot analysis; format: functional, cell-based; conditions: dose 4-16 µM; outline: as §7
TC-32 [27] = experiment: Induction of apoptosis in human TC-32 cells assessed as caspase-3 cleavage at 4 to 16 uM incubated for 48 hrs by western blot analysis; format: functional, cell-based; conditions: dose 4-16 µM; outline: as §8

Row | Structure (SMILES) | IC50 (TC-32 [1]) [µM] | IC50 at 48 h [2] [µM] | IC50 [3] [µM] | IC50 [5] [µM] | IC50 [7] [µM] | IC50 [8] [µM] | IC50 [9] [µM] | IC50 (A549) [µM] | IC50 (A 172) [µM] | IC50 (143B) [µM] | IC50 (SAOS-2) [µM] | Ka [13] [M⁻¹ s⁻¹] | IC50 (SJRH30) [µM] | IC50 (U2OS [14]) [µM] | IC50 (HOS) [µM] | IC50 [17] [µM] | Kd (CD99 antigen [18]) | IC50 (HeLa) [µM] | Kd (CD99 antigen [19]) [µM] | IC50 (RD) [µM] | other results
1 | Nc1nc(-c2cccnc2)nc2c1ncn2[C@@H]1O[C@H](CO)[C@@H](O)[C@@H]1F | 58.7 | > 368 | 60 | 60 | 60 | 19.9 | 60 | > 400 | > 400 | > 368 | ≥ 400 | 335 | > 368 | ≥ 400 | > 400 | > 368 | 598.2 10^-6/s | > 400 | 1.8 | > 400 | Activity (U2OS [4]): inactive; Activity (TC-32 [6]): Active; Activity (U2OS [10]): inactive; Activity (TC-32 [11]): Active; Activity (U2OS [12]): inactive; Activity (TC-32 [15]): Non-Toxic; Activity (TC-32 [16]): Active; IC50 [20]: 45.1 µM; IC50 (PC-3): > 400 µM; IC50 (U-87 MG): > 400 µM
2 | Nc1nc(Cl)nc2c1ncn2[C@@H]1O[C@H](COC(C(=O)O)C(=O)O)[C@@H](O)[C@@H]1F | 27 | > 341 | 27 | 27 | 27 | 5.17 | 27 | > 400 | > 341 | > 341 | ≥ 400 | 1700 | > 341 | ≥ 400 | > 400 | > 341 | 2467 10^-6/s | > 400 | 1.5 | > 400 | Activity (U2OS [21]): inactive; Activity [22]: Active; Activity (U2OS [23]): inactive; Activity (TC-32 [24]): Active; Activity (TC-32 [25]): Active; Activity (U2OS [26]): inactive; Activity (TC-32 [27]): Active; IC50 [20]: 27 µM; IC50 (PC-3): > 400 µM; IC50 (U-87 MG): > 400 µM
